According to ChEMBL document CHEMBL1142195, “A novel nonnucleoside analogue that inhibits human immunodeficiency virus type 1 isolates resistant to current nonnucleoside reverse transcriptase inhibitors” (Antimicrob Agents Chemother, 2007):

What was measured:
Format in all cases: functional
[1] = test system: Human immunodeficiency virus 1; experiment: Antiviral activity against HIV1 isolate with RT 101Q, 103N, 225H mutation relative to wild type
[2] = test system: Human immunodeficiency virus 1; experiment: Antiviral activity against HIV1 isolate with RT 101H, 190A mutation relative to wild type
[3] = test system: Human immunodeficiency virus 1; experiment: Antiviral activity against HIV1 isolate with RT 101E, 190A mutation relative to wild type
[4] = test system: Human immunodeficiency virus 1; experiment: Antiviral activity against HIV1 isolate with RT 103N, 108I, 190A mutation relative to wild type
[5] = test system: Human immunodeficiency virus 1; experiment: Antiviral activity against HIV1 isolate with RT 98G, 103N, 108I mutation relative to wild type
Method in brief: (§1)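 Mutant RT clones built in pNL4-3.Luc.R−E− reporter, VSV-G-pseudotyped, single-round infection of HeLa-JC53 cells (15,000/well, MOI 0.03) with 1:4 serial compound dilutions in DMEM (phenol red-free), 2% FBS, 0.2% final DMSO; 48 h at 37°C, 5% CO2; luciferase chemiluminescence read-out. Fold change in EC50 relative to wild-type virus; mean of two tests.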

[6] = test system: Human immunodeficiency virus 1; experiment: Antiviral activity against HIV1 isolate with RT 101Q, 181C mutation relative to wild type
[7] = test system: Human immunodeficiency virus 1; experiment: Antiviral activity against HIV1 isolate with RT 103N, 108I, 238T mutation relative to wild type
[8] = test system: Human immunodeficiency virus 1; experiment: Antiviral activity against HIV1 isolate with RT 101E, 181C, 190S mutation relative to wild type
[9] = test system: Human immunodeficiency virus 1; experiment: Antiviral activity against HIV1 isolate with RT 190E mutation relative to wild type; method in brief: as §1
[10] = test system: Human immunodeficiency virus 1; experiment: Antiviral activity against HIV1 isolate with RT 98G, 103N, 181C, 190A mutation relative to wild type; method in brief: as §1
[11] = test system: Human immunodeficiency virus 1; experiment: Antiviral activity against HIV1 isolate with RT 106L, 188L mutation relative to wild type; method in brief: as §1
[12] = test system: Human immunodeficiency virus 1; experiment: Antiviral activity against HIV1 isolate with RT 190A mutation relative to wild type; method in brief: as §1
[13] = test system: Human immunodeficiency virus 1; experiment: Antiviral activity against HIV1 isolate with RT 98G, 188L mutation relative to wild type; method in brief: as §1
[14] = test system: Human immunodeficiency virus 1; experiment: Antiviral activity against HIV1 isolate with RT 98G, 108I, 181C mutation relative to wild type; method in brief: as §1
[15] = test system: Human immunodeficiency virus 1; experiment: Antiviral activity against HIV1 isolate with RT 179G mutation relative to wild type; method in brief: as §1
[16] = test system: Human immunodeficiency virus 1; experiment: Antiviral activity against HIV1 isolate with RT 101Q, 181C, 190S mutation relative to wild type
[17] = test system: Human immunodeficiency virus 1; experiment: Antiviral activity against HIV1 isolate with RT 103N, 108I mutation relative to wild type
[18] = test system: Human immunodeficiency virus 1; experiment: Antiviral activity against HIV1 isolate with RT 101Q, 103N mutation relative to wild type
[19] = test system: Human immunodeficiency virus 1; experiment: Antiviral activity against HIV1 isolate with RT 179T mutation relative to wild type; method in brief: as §1
[20] = test system: Human immunodeficiency virus 1; experiment: Antiviral activity against HIV1 isolate with RT 106I, 188L mutation relative to wild type; method in brief: as §1
[21] = test system: Human immunodeficiency virus 1; experiment: Antiviral activity against HIV1 isolate with RT 103N, 225H mutation relative to wild type; method in brief: as §1
[22] = test system: Human immunodeficiency virus 1; experiment: Antiviral activity against HIV1 isolate with RT 108I, 181C, 190A mutation relative to wild type; method in brief: as §1
[23] = test system: Human immunodeficiency virus 1; experiment: Antiviral activity against HIV1 isolate with RT 181C, 190A mutation relative to wild type; method in brief: as §1
[24] = test system: Human immunodeficiency virus 1; experiment: Antiviral activity against HIV1 isolate with RT 103N, 181C, 190A mutation relative to wild type
[25] = test system: Human immunodeficiency virus 1; experiment: Antiviral activity against HIV1 isolate with RT 101P, 190A mutation relative to wild type
[26] = test system: Human immunodeficiency virus 1; experiment: Antiviral activity against HIV1 isolate with RT 101E, 181C mutation relative to wild type
[27] = test system: Human immunodeficiency virus 1; experiment: Antiviral activity against HIV1 isolate with RT 181V mutation relative to wild type; method in brief: as §1
[28] = test system: Human immunodeficiency virus 1; experiment: Antiviral activity against HIV1 isolate with RT 101E, 181C, 190A mutation relative to wild type
[29] = test system: Human immunodeficiency virus 1; experiment: Antiviral activity against HIV1 isolate with RT 98G, 103N, 181C mutation relative to wild type; method in brief: as §1
[30] = test system: Human immunodeficiency virus 1; experiment: Antiviral activity against HIV1 isolate with RT 98G, 190A mutation relative to wild type
Method in brief: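 VSV-G-pseudotyped pNL4-3.Luc.R−E− molecular clones carrying the RT mutations, single-round infection of HeLa-JC53 cells (15,000/well) at MOI 0.03. Compounds serially diluted 1:4 in DMSO then in phenol red-free DMEM with 2% FBS, final DMSO 0.2%. Incubated 48 h at 37°C, 5% CO2. Luciferase read-out by chemiluminescence gives the EC50. Fold change is relative to wt virus, mean of two tests.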

[31] = test system: Human immunodeficiency virus 1; experiment: Antiviral activity against HIV1 isolate with RT 106A, 181C mutation relative to wild type; method in brief: as §1
[32] = test system: Human immunodeficiency virus 1; experiment: Antiviral activity against HIV1 isolate with RT 108I mutation relative to wild type; method in brief: as §1
[33] = test system: Human immunodeficiency virus 1; experiment: Antiviral activity against HIV1 isolate with RT 98G, 181C mutation relative to wild type; method in brief: as §1
[34] = test system: Human immunodeficiency virus 1; experiment: Antiviral activity against HIV1 isolate with RT 106A mutation relative to wild type; method in brief: as §1
[35] = test system: Human immunodeficiency virus 1; experiment: Antiviral activity against HIV1 isolate with RT 103R, 179D mutation relative to wild type; method in brief: as §1
[36] = test system: Human immunodeficiency virus 1; experiment: Antiviral activity against HIV1 isolate with RT 106A, 190A mutation relative to wild type; method in brief: as §1
[37] = test system: Human immunodeficiency virus 1; experiment: Antiviral activity against HIV1 isolate with RT 238T mutation relative to wild type; method in brief: as §1
[38] = test system: Human immunodeficiency virus 1; experiment: Antiviral activity against HIV1 isolate with RT 188L mutation relative to wild type; method in brief: as §1
[39] = test system: Human immunodeficiency virus 1; experiment: Antiviral activity against HIV1 isolate with RT 101Q mutation relative to wild type
[40] = test system: Human immunodeficiency virus 1; experiment: Antiviral activity against HIV1 isolate with RT 106A, F227L mutation relative to wild type; method in brief: as §1
[41] = test system: Human immunodeficiency virus 1; experiment: Antiviral activity against HIV1 isolate with RT 103S, 190A mutation relative to wild type; method in brief: as §1
[42] = test system: Human immunodeficiency virus 1; experiment: Antiviral activity against HIV1 isolate with RT 103N, 106A mutation relative to wild type
[43] = test system: Human immunodeficiency virus 1; experiment: Antiviral activity against HIV1 isolate with RT 100I, 103N mutation relative to wild type
[44] = test system: Human immunodeficiency virus 1; experiment: Antiviral activity against HIV1 isolate with RT 188H mutation relative to wild type; method in brief: as §1
[45] = test system: Human immunodeficiency virus 1; experiment: Antiviral activity against HIV1 isolate with RT 103N, 108I, 225H mutation relative to wild type
[46] = test system: Human immunodeficiency virus 1; experiment: Antiviral activity against HIV1 isolate with RT 179A mutation relative to wild type; method in brief: as §1
[47] = test system: Human immunodeficiency virus 1; experiment: Antiviral activity against HIV1 isolate with RT 103N, 106I mutation relative to wild type
[48] = test system: Human immunodeficiency virus 1; experiment: Antiviral activity against HIV1 isolate with RT 101E mutation relative to wild type
[49] = test system: Human immunodeficiency virus 1; experiment: Antiviral activity against HIV1 isolate with RT 101N, 103N mutation relative to wild type
[50] = test system: Human immunodeficiency virus 1; experiment: Antiviral activity against HIV1 isolate with RT 101E, 108I, 181C, 190A mutation relative to wild type
[51] = test system: Human immunodeficiency virus 1; experiment: Antiviral activity against HIV1 isolate with RT 103N, 106M mutation relative to wild type
[52] = test system: Human immunodeficiency virus 1; experiment: Antiviral activity against HIV1 isolate with RT 108I, 181C mutation relative to wild type; method in brief: as §1

NS(=O)(=O)c1ccc(NC(=O)CSc2nnc(Br)n2-c2ccc(C3CC3)c3ccccc23)c(Cl)c1
Fold change [1]: 3.9
Fold change [2]: 32
Fold change [3]: 83
Fold change [4]: 20
Fold change [5]: 2.2
Fold change [6]: 8.9
Fold change [7]: 2.5
Fold change [8]: >100
Fold change [9]: >100
Fold change [10]: 82
Fold change [11]: >100
Fold change [12]: 13
Fold change [13]: >100
Fold change [14]: 15
Fold change [15]: 0.3
Fold change [16]: >100
Fold change [17]: 1.3
Fold change [18]: 5.2
Fold change [19]: 1.3
Fold change [20]: 62
Fold change [21]: 1.6
Fold change [22]: >100
Fold change [23]: >100
Fold change [24]: >100
Fold change [25]: 92
Fold change [26]: >100
Fold change [27]: 20
Fold change [28]: >100
Fold change [29]: 4.2
Fold change [30]: 16
Fold change [31]: 16
Fold change [32]: 1.5
Fold change [33]: 11
Fold change [34]: 6
Fold change [35]: 0.3
Fold change [36]: >100
Fold change [37]: 2.2
Fold change [38]: 11
Fold change [39]: 2.2
Fold change [40]: >100
Fold change [41]: >100
Fold change [42]: 2.6
Fold change [43]: 0.9
Fold change [44]: 1.6
Fold change [45]: 2.6
Fold change [46]: 0.6
Fold change [47]: 1.8
Fold change [48]: 11
Fold change [49]: 0.6
Fold change [50]: >100
Fold change [51]: 12
Fold change [52]: 14

Cc1ccnc2c1NC(=O)c1cccnc1N2C1CC1 [NEVIRAPINE]
Fold change [1]: >100
Fold change [2]: >100
Fold change [3]: >100
Fold change [4]: >100
Fold change [5]: >100
Fold change [6]: >100
Fold change [7]: >100
Fold change [8]: >100
Fold change [9]: >100
Fold change [10]: >100
Fold change [11]: >100
Fold change [12]: >100
Fold change [13]: >100
Fold change [14]: >100
Fold change [15]: 0.1
Fold change [16]: >100
Fold change [17]: >100
Fold change [18]: >100
Fold change [19]: 0.5
Fold change [20]: >100
Fold change [21]: >100
Fold change [22]: >100
Fold change [23]: >100
Fold change [24]: >100
Fold change [25]: >100
Fold change [26]: >100
Fold change [27]: >100
Fold change [28]: >100
Fold change [29]: >100
Fold change [30]: >100
Fold change [31]: >100
Fold change [32]: 2.3
Fold change [33]: >100
Fold change [34]: >100
Fold change [35]: 1.3
Fold change [36]: >100
Fold change [37]: 100
Fold change [38]: >100
Fold change [39]: 2.8
Fold change [40]: >100
Fold change [41]: >100
Fold change [42]: >100
Fold change [43]: 42
Fold change [44]: >100
Fold change [45]: >100
Fold change [46]: 0.4
Fold change [47]: 122
Fold change [48]: 42
Fold change [49]: 32
Fold change [50]: >100
Fold change [51]: >100
Fold change [52]: >100
